# Screening data (PubChem)
# A selection: hits, their analogues and other compounds. The true share with any hit is near 1.9%.
# CHRM4 PAM: CHRM4 positive allosteric modulation; CHO-K1 hM4/Gqi5, Fluo-8 calcium fluorescence, ACh EC20; 0% = ACh EC20, 100% = maximal ACh; hit rate 0.4% among 360,000; activation, % at 3 µM; AID 624126;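 active means activation above its plate's cutoff, the mean activation of sample wells plus 3 SD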
# M4 antag: antagonists of human muscarinic M4 receptor (CHRM4); P08173; CHO-hM4 cells, ACh EC80, Fluo-8 calcium fluorescence; inhibition, % at 3 µM; hit rate 0.73% among 360,000;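 active means inhibition above its plate's cutoff, the mean inhibition of sample wells plus 3 SD, cut at about 27% in these data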;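 further: 0% = acetylcholine EC80 with DMSO and 100% = DMSO without agonist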
# M5 ag: agonists of human muscarinic M5 receptor (CHRM5); P08912; CHO-K1 hM5 cells, Fluo-8 calcium fluorescence; 0% DMSO wells, 100% maximal acetylcholine response; activation, % at 3 µM; hit rate 0.19% among 360,000; AID 624037;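 active means activation above the run's mean over test compounds plus 3 SD, cut at about 23% in these data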;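 further: signal is peak over basal fluorescence ratio across the kinetic read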
# Target sequence (P08912 whole entry, looked up): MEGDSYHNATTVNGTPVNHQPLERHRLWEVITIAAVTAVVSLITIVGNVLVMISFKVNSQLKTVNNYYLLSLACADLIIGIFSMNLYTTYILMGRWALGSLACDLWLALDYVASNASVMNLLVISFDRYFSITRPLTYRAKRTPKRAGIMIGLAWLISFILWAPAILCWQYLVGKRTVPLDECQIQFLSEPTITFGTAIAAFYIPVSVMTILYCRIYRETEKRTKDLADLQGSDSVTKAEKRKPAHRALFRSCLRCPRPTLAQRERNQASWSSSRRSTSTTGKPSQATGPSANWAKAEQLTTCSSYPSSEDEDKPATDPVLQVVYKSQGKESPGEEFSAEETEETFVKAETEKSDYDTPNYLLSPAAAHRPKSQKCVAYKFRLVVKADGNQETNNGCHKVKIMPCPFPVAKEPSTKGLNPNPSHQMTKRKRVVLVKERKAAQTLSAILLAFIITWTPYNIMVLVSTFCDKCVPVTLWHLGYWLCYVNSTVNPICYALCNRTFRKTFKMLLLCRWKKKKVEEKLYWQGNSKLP
# CHRM4 agonist: agonists of human muscarinic M4 receptor (CHRM4); P08173; CHO-K1 hM4/Gqi5, Fluo-8 calcium fluorescence; vehicle 0%, full acetylcholine response 100%; activation, % at 3 µM; hit rate 0.14% among 360,000; AID 624127;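 active means activation above the run mean over all test wells plus 3 SD, cut at about 32% in these data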;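 further: peak over basal fluorescence ratio per well then scaled between controls; 0% = DMSO wells and 100% = acetylcholine at EC100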
# CHRM5 PAM: CHRM5 positive allosteric modulation; activation, % at 3 µM; P08912; hit rate 0.3% among 360,000; CHO-K1 hM5, Fluo-8 calcium, ACh EC20 PAM; 0% = ACh EC20, 100% = ACh EC100; AID 624038;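 active means activation above the run cutoff, the mean activation of all test compounds plus 3 SD, cut at about 18% in these data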
#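 system = human M5 receptor in CHO-K1 cells | compound = one concentration, 3 µM final (nominal) | schedule = Post-acetylcholine fluorescence recording 140 s | signal = Fluo-8 calcium dye fluorescence, kinetic read | benchmarks = low control EC20 acetylcholine (0%), high control EC100 acetylcholine (100%) | repeats = singlicate, one well per test compound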
# CHRM5 antagonist: blocks acetylcholine activation of human M5 receptor | AID 624040 | inhibition, % at 3 µM | CHO-hM5 cells, Fluo-8 calcium fluorescence, ACh EC80 | hit rate 0.59% among 360,000;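 active means inhibition above a per-plate cutoff, the mean of that plate's test compounds plus 3 SD, cut at about 27% in these data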;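 further: 0% = acetylcholine EC80 with DMSO and 100% = DMSO without agonist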
# * = called active by the depositor; ! = not confirmed by another sample.
SMILES,CHRM4 PAM,M4 antag,M5 ag,CHRM4 agonist,CHRM5 PAM,CHRM5 antagonist
COCCNc1ncnc2c1cnn2-c1ccc(Cl)cc1,13,28*,2,6,-4,19
O=C(Nc1cccnc1)c1cc(Br)c(Br)s1,6,-28,26*,26,-14,4
CCN(c1ccccc1)S(=O)(=O)c1ccc2c(c1)CC(C)N2C(=O)C1CC1 (stereo unspecified),-8,8,0,16,-9,27*
Nc1nc2ccccc2n1CCOc1ccc(F)cc1,-5,6,-10,8,-2,6
O=C(NCc1ccccn1)C(=O)Nc1cc2c3c(c1)CC(=O)N3CCC2,0,-11,-2,0,-3,-6
O=C(O)c1ccccc1C(=O)NCc1ccc2c(c1)OCO2,3,8,-5,0,-1,7
CCC(C)Sc1cc(-c2nc3ccc(C)cn3c2NCc2ccccc2)ccc1OC (stereo unspecified),-13,72*,-2,15,-39,29*!
CCC1(CC)NC(=O)N(CC(=O)OCc2nc3cc(C(=O)OC)ccc3c(=O)[nH]2)C1=O,4,2,2,2,0,-2
COc1ccc(CNC(=O)C2CCN(S(=O)(=O)c3ccc4c(c3)C(C)(C)C(=O)N4C)CC2)cc1,-21,101*,0,-3,-5,0
CC(=O)Nc1cc(-c2ccc(C(=O)NC3CC3)cc2)cn2c(-c3cccc(C(F)(F)F)c3)cnc12,11,5,-2,8,-5,17
COCc1cccc(-c2csc(C(O)c3cccc(OC)c3)n2)c1 (stereo unspecified),-3,-6,4,8,-8,4
COc1ccc(/C=C(/NC(=O)c2ccc(Br)o2)C(=O)Nc2cccc(C(=O)O)c2)cc1,1,-1,2,2,-1,-8
CCc1ccc(-c2cc3c(=O)n(CC(=O)NCCCN4CCC(Cc5ccccc5)CC4)nc(C)n3n2)cc1,-10,40*,-8,7,-8,11
NCCCC(=O)N1c2ccccc2Sc2ccc(Cl)cc21,-19,64*,-11,2,-23,77*
CCc1ccc2oc(=O)cc(CN3CCN(Cc4ccccc4)CC3)c2c1,-18,65*,-8,3,-15,17
Cc1cc(F)ccc1S(=O)(=O)N(CC(=O)N1CCOCC1)CC(=O)N1CCOCC1,25*,-10,-1,0,2,6
NC(=O)c1c(-c2ccc(Cl)cc2Cl)csc1NC(=O)Cc1ccccc1,-25,3,0,9,-19,38*
CCCCCc1c(-c2ccc(Cl)cc2)ncn1CCc1ccccc1OC,-4,-10,-1,0,0,3
CCc1ccc(C2CC(c3ccccc3)Nc3nc(N)nn32)cc1 (stereo unspecified),7,-7,2,1,-3,1
Cc1ccc(S(=O)(=O)N(C)/N=C/c2ccc(N(C)C)cc2)cc1,4,2,-5,2,-1,3
O=C1C(Nc2ccc(O)cc2)=C/C(=N/S(=O)(=O)c2cccs2)c2ccccc21,-10,7,-7,9,2,35*
Cc1nc2sc3c(=O)[nH]nnc3c2c(C)c1Br,9,-3,-2,0,7,-4
Cc1cccc(C)c1NC(=O)Cn1cc(C=O)c2ccccc21,-8,5,7,10,-12,11
Cc1cc(C(=O)CSc2nc(N)cc(=O)[nH]2)c(C)n1CC1CCCO1 (stereo unspecified),-2,6,0,1,-2,23
Cc1ccc(CCNC(=O)CN2CCN(Cc3ccccc3F)C2=O)cc1,30*,-8,-5,2,3,-2
CN1C(=O)/C(=C/c2ccc(OCc3ccc(F)cc3)cc2)N(C)C1=S,-2,0,-1,0,-1,-2
Oc1ccccc1CN1CCC(C(O)(c2ccccc2)c2ccccc2)CC1,-8,1,-8,1,-2,3
O=C1OC2C(O)COC23OC(O)CCC13O (stereo unspecified),2,-6,1,1,3,-3
c1ccc2c(Nc3ccc4c(c3)OCCO4)c3c(nc2c1)CCCC3,-10,-4,-9,2,-20,44*
